Bioassay records (PubChem)
The sample as a whole holds a higher share of hits than the screen did.
T cruzi inh: T. cruzi replication inhibition; T. cruzi beta-gal in NIH3T3, luminescence, 90 h; hit rate 1.4% among 300,000; inhibition, % (test concentration not listed);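 active means mean inhibition across valid replicates above about 55%, limit read from the data; inconclusive means mean below that limit but half or more replicates reach it; inactive means mean below it, under half of replicates reach it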;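 further: signal also drops with host cell toxicity which is not excluded here; higher percent means less beta-gal luminescence so fewer parasites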
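System – NIH/3T3 host cells with β-galactosidase reporter T. cruzi · Doses – single 50 nL compound addition per well in DMSO · Reagent – 5000 T. cruzi trypomastigotes/well · Medium – Low-serum DMEM with 2% FBS · Timing – ≥90 h infection period, 3 h prior cell attachment · Evaluation – parasite load inhibition, % · Technique – GalScreen luminescence, 60 min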
HSF1 inh: HSF1 inhibition. hit rate 0.77% among 300,000. NIH3T3-HGL HSE-luciferase, MG132-induced, luminescence 8 h; stronger effect = lower value. activity change, negative = inhibition, % at 7.5 µM (by protocol). AID 2098;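 active means more than half of replicate wells show activity change below -50%, luminescence cut by over half; inconclusive means some wells, but at most half, below -50%; inactive means no replicate well below -50%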;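 further: luciferase reports HSF-1 transcriptional activity via heat shock element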
Lmaj promast: inhibitors of Leishmania major promastigote growth; Leishmania major promastigotes, resazurin fluorescence viability; inhibition, % at 10 µM; hit rate 9% among 200,000; in the data active means inhibition above about 50%;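 further: promastigotes grown with compound for 44 hours at 28 °C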
HSF1 activator: increases HSF-1 driven luciferase reporter signal. NIH3T3-HGL HSF-1 luciferase reporter, MG132, 8 h; 100% = twice DMSO control signal. activation, % at 9 µM. hit rate 1.7% among 300,000;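 active means mean replicate activation of at least 50% with a set share of replicates each reaching 50%; inconclusive means only one of those two conditions met; inactive means mean below 50% and too few replicates reaching it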
Hsp70 act: switches on Hsp70 transcription. HeLa Hsp70 promoter luciferase reporter, luminescence; scaled: vehicle 0, proteasome-inhibitor control 100%. activation, % at 10 µM. hit rate 0.04% among 200,000;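 active means activation above the mean across all tested compounds plus 3 SD, cutoff set per campaign, cut at about 5.5% in these data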
Large screens that a line does not name were inactive.

COc1ccc(-c2noc(CSc3nnc(Cc4ccccc4)n3-c3cccc(C)c3)n2)cc1OC	Lmaj promast 54
Cc1cc(O)ccc1N1C(=O)c2cccc3cc([N+](=O)[O-])cc(c23)C1=O	T cruzi inh 67, Lmaj promast 88
O=C(NCc1ccc(Cl)cc1)C(=O)NCC(c1cccnc1)N1CCN(c2ccc(F)cc2)CC1 (stereo not given)	Lmaj promast 94
Cc1ccc(S(=O)(=O)NCCNC(=O)c2ccc(C)nc2)cc1	none (no result: Lmaj promast, Hsp70 act)
CCOC(=O)C1=C(C)OC(N)=C(C#N)C1c1ccc(OC)c(CSc2ccccn2)c1 (stereo not given)	none
CCOC(=O)C1CCN(C(=O)c2cc(COc3ccc(F)cc3F)on2)CC1	none (no result: Lmaj promast, Hsp70 act)
O=C(CCN1CCCCCC1)Nc1ccc(F)cc1	none
Cc1ccccc1OCC(O)Cn1c(=N)n(Cc2ccccc2)c2ccccc21 (stereo not given)	T cruzi inh 55 (no result: Lmaj promast, Hsp70 act)
COc1ccc(C2C=C(C34CC5CC(CC(C5)C3)C4)NC(=S)N2)cc1 (stereo not given)	none
Cc1cc(N2CCOCC2)ccc1/C=C\[N+](=O)[O-]	Lmaj promast 69.6, HSF1 activator 79.8
COc1cccc(C(=O)Nc2nc(-c3ccc(S(=O)(=O)N4CCOCC4)cc3)cs2)c1	Lmaj promast 92
O=[N+]([O-])c1ccc(-c2csc(Nc3ccccc3)[n+]2Cc2ccccc2)cc1	HSF1 activator 84
O=C(/C=C\c1ccco1)Nc1nc(-c2ccccc2)cs1	none
O=C(O)c1ccc(OCC(O)Cn2c3ccccc3c3ccccc32)cc1 (stereo not given)	none (no result: Lmaj promast, Hsp70 act)
CCOC(=O)c1c(NC(=O)Cn2cnc([N+](=O)[O-])n2)sc2c1CCC(C)C2 (stereo not given)	T cruzi inh 57.1, Lmaj promast 97.9
Cc1cc(Cl)ccc1OCCCC(=O)N/N=C/c1cccc([N+](=O)[O-])c1	none
CC(C)Cn1c(N)c(C=O)c(=O)[nH]c1=O	none
O=C(NCc1nnnn1-c1ccc(Cl)cc1)c1ccc(Br)o1	none (no result: Lmaj promast, Hsp70 act)
COc1ccc(C(=O)NCc2nnc(SCC(=O)N3CCc4ccccc43)n2CCc2ccccc2)cc1	HSF1 activator 80
Cc1nnc(SCc2cc(=O)[nH]c(Nc3nc(C)c4ccccc4n3)n2)s1	Lmaj promast 84 (no result: T cruzi inh, HSF1 inh, HSF1 activator)
Fc1ccc(N2CCN(c3ncnc4c3nnn4Cc3ccccc3Cl)CC2)cc1	T cruzi inh 63
O=C(O)c1ccc(N=Nc2c(O)ccc3ncccc23)cc1	none (no result: Lmaj promast, Hsp70 act)
CCOC(=O)C1CCN(C(=O)C2CCN(S(=O)(=O)N3CCC4(CC3)OCCO4)CC2)CC1	none (no result: Lmaj promast, Hsp70 act)
CC(C)N1CCN(Cc2ccc3c(c2)Cc2ccccc2-3)CC1CCO (stereo not given)	T cruzi inh 58, Lmaj promast 85
O=C1CN(C(=O)CN2CCOCC2)C(c2ccccc2)c2cc(Br)ccc2N1 (stereo not given)	none
COc1ccc(OCC(=O)Nc2ccc3c(c2)nc(CCN2CCN(C)CC2)n3C)cc1	HSF1 activator 53 (no result: Lmaj promast, Hsp70 act)
Cc1cc(N2CCC(C)CC2)nc(NCc2ccccc2)n1	Lmaj promast 86
CCCNC(=O)CSc1nnc(-c2ccccc2Br)n1-c1cccc(C(F)(F)F)c1	Lmaj promast 79.4
O=C1Nc2cc(Cl)c(Cl)cc2N(O)N1c1ccc(Cl)c(Cl)c1	none
C=CCn1c(C)cc(C(=O)CSc2nc3ccccc3c(=O)[nH]2)c1C	none (no result: T cruzi inh, HSF1 inh, HSF1 activator)
S=C(Nc1ccccc1)Nc1nc2ccccc2n1CCOc1ccccc1	Lmaj promast 51
Cc1ccc(C2NC(=O)Cc3ccccc32)cc1 (stereo not given)	none
CNC(=O)NC(=S)NC(=O)c1cccc(Cl)c1	none
Cc1ccc(S(=O)(=O)[N-]c2nc3ccccc3nc2-n2cc[n+](CCC(C)C)c2)cc1	Lmaj promast 99
O=C(Cc1cccs1)Nc1nc(-c2ccc(F)cc2F)cs1	Lmaj promast 98
COCOc1ccc(/C=C/C(=O)c2c(O)cc(OCOC)cc2OCOC)cc1	none (no result: Lmaj promast, Hsp70 act)
O=C(Nc1cccc(F)c1)N1CCN(C/C=C/c2ccccc2)CC1	Lmaj promast 68.3
Cc1nc(N/N=C/c2ccc(O)cc2)c2cnn(-c3ccccc3)c2n1	Lmaj promast 67
O=S(=O)(NC1=NCCCCC1)c1ccc2ccccc2c1	none
COCCN(Cc1cc2ccc(C)c(C)c2nc1Cl)C(=O)N1CCOCC1	HSF1 activator 55
Cc1ccc(-c2nn(-c3ccccc3)cc2NC(=O)CCl)cc1	Lmaj promast 93
OCC1(Cc2ccccc2C(F)(F)F)CCN(Cc2ccc3c(c2)CCO3)CC1	Lmaj promast 90
Cc1cccc(C(C)C)c1NC(=O)CN(C)Cc1cccc(F)c1	Lmaj promast 72
O=C(NCc1ccco1)c1ccc(Cn2c(=O)c3sccc3n(Cc3cccc(F)c3)c2=O)cc1	none
CCOc1ccc(N2CC(C(=O)Nc3cccnc3)CC2=O)cc1 (stereo not given)	none (no result: Lmaj promast, Hsp70 act)
CCOc1ccc(C(=O)Nc2cc(-c3nc4ccccc4[nH]3)ccc2Cl)cc1[N+](=O)[O-]	Lmaj promast 96
COc1ccccc1CCN1CCCC(CN(C)C(=O)CCC(=O)N(C)C)C1 (stereo not given)	none (no result: Lmaj promast, Hsp70 act)
CCOC(=O)N1CCC2(CC1)C(C#N)=C(N)Oc1c2sc2nc(C)cc(C)c12	T cruzi inh inconclusive
CN1CCN(CC(=O)Nc2cc(S(=O)(=O)N3CCOCC3)ccc2Cl)CC1	none (no result: Lmaj promast, Hsp70 act)
O=C(COC(=O)CCc1nc2ccccc2c(=O)[nH]1)Nc1c(Cl)cccc1C(F)(F)F	HSF1 inh -70.1 (no result: Lmaj promast, Hsp70 act)
c1cncc(Cc2cc3ccccc3[nH]2)c1	Lmaj promast 50
O=C(NCCc1c[nH]c2ccccc12)C(=O)NCC1OCCN1S(=O)(=O)c1ccc(Cl)cc1 (stereo not given)	Lmaj promast 54
CN1OC(c2ccccc2)=C(CO)C1c1ccccc1 (stereo not given)	none
COc1ccccc1N1CCN(C(=O)c2ccccc2N(C)S(=O)(=O)c2ccc(C)cc2)CC1	none (no result: Lmaj promast, Hsp70 act)
CCOC(=O)c1c(C)[nH]c(C(=O)OCC(=O)Nc2sccc2C(N)=O)c1C	HSF1 inh -75 (no result: Lmaj promast, Hsp70 act)
COc1cccc(-c2nc(-c3ccc4c(c3)-c3ccccc3S4(=O)=O)c(-c3ccccc3)[nH]2)c1OC	Lmaj promast 57
CN(C)c1ccc(CN(C(=O)c2cccs2)C2CCS(=O)(=O)C2)cc1 (stereo not given)	none (no result: Lmaj promast, Hsp70 act)
CN([C@@H](Cc1ccc(OS(=O)(=O)c2cccc3cnccc23)cc1)C(=O)N1CCN(c2ccccc2)CC1)S(=O)(=O)c1cccc2cnccc12	T cruzi inh 57, Lmaj promast 98 (no result: HSF1 activator)
Cc1ccc(NCc2nnc(SC(C)C(=O)N/N=C/c3ccc(C)o3)n2-c2ccccc2)cc1 (stereo not given)	none
Cc1nnnn1/C(=C\c1ccccc1)C(=O)OCC(=O)NC1CCCCC1	HSF1 activator 78 (no result: Lmaj promast, Hsp70 act)
Cc1ccc(N2CCN(c3ccc(C)cc3)C2c2ccncc2)cc1	Lmaj promast 92.2
O=C(Nc1ccc(F)cc1)c1ccccc1	HSF1 activator 65
CCc1ccc(/C=N\n2cnnc2)cc1	none (no result: Lmaj promast, Hsp70 act)
Cc1ccc(-c2cc(C(=O)NC3CCCC3)no2)cc1	none (no result: Lmaj promast, Hsp70 act)
OCC1(Cc2ccc(Cl)cc2)CCN(Cc2ccc(F)c(F)c2)CC1	none (no result: Lmaj promast, Hsp70 act)
COc1ccc(-c2cc(C(=O)NCc3cccs3)no2)cc1	none (no result: Lmaj promast, Hsp70 act)
COc1ccc(OC)c(C(=O)Cn2c3[n+](c4ccc(C(F)(F)F)cc42)CCCCC3)c1	Lmaj promast 99
CN(CC(=O)Nc1cccc(F)c1)C(=O)CSc1ccccc1	none (no result: Lmaj promast, Hsp70 act)
O=C(c1ccccc1)C1Oc2ccccc2C2CC(c3cccs3)=NN12 (stereo not given)	Lmaj promast 65
COc1ccc(C2=NNC(c3cccs3)=Nc3ccc(OC)cc32)cc1	none
